Test results published in ChEMBL document CHEMBL1153852, “Steroidal lactones as inhibitors of 17beta-hydroxysteroid dehydrogenase type 5: chemical synthesis, enzyme inhibitory activity, and assessment of estrogenic and androgenic activities” (Eur J Med Chem, 2009).

Assays:
[1] = molecular target: T1, Estrogen receptor (Rattus norvegicus) (UniProt P06211); test: Binding affinity to rat uterus estrogen receptor at 0.1 uM
T1 sequence (whole entry): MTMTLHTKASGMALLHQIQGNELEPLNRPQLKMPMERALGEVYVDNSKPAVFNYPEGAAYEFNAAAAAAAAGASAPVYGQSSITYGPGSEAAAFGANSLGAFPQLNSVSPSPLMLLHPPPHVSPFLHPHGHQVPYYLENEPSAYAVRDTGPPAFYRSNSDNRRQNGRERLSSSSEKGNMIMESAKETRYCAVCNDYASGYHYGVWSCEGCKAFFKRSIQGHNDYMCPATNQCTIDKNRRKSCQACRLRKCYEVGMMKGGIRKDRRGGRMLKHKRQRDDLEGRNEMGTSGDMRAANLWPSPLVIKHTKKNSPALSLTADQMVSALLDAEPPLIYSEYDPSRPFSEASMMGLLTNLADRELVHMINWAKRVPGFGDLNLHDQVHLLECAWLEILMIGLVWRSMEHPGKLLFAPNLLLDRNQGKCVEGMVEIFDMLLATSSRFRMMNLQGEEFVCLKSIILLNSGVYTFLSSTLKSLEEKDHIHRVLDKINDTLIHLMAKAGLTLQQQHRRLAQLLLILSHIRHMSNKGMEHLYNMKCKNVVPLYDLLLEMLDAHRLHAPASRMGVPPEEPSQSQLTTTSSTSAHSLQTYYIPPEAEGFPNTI

[2] = molecular target: T2, Progesterone receptor (Rattus norvegicus) (UniProt Q63449); test: Binding affinity to rat uterus progesterone receptor at 10 uM
T2 sequence (whole entry): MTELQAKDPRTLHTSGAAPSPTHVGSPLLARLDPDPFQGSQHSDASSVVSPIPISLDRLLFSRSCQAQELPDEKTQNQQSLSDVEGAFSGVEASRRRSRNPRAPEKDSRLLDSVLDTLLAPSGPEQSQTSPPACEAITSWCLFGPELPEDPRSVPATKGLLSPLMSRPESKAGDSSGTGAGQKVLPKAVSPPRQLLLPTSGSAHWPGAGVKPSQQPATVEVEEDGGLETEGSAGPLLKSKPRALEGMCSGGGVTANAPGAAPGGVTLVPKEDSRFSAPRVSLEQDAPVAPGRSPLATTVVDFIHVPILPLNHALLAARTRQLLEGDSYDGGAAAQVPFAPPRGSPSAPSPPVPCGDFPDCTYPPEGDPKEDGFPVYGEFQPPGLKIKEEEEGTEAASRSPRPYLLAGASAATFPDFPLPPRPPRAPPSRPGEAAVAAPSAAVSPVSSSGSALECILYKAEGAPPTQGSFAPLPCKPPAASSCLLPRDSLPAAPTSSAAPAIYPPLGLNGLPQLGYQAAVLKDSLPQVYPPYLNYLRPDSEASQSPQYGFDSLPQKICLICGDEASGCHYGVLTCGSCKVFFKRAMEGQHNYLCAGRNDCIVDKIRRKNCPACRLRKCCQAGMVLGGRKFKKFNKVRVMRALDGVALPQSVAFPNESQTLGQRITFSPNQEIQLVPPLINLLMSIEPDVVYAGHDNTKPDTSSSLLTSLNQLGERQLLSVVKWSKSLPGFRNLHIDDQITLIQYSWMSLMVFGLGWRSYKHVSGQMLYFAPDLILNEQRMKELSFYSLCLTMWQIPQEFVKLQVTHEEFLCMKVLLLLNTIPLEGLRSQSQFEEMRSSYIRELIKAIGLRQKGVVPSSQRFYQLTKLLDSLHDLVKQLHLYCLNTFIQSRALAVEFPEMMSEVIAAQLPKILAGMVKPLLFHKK

[3] = molecular target: T3, Glucocorticoid receptor (Rattus norvegicus) (UniProt P06536); test: Binding affinity to rat liver glucocorticoid receptor at 0.1 uM
T3 sequence (whole entry): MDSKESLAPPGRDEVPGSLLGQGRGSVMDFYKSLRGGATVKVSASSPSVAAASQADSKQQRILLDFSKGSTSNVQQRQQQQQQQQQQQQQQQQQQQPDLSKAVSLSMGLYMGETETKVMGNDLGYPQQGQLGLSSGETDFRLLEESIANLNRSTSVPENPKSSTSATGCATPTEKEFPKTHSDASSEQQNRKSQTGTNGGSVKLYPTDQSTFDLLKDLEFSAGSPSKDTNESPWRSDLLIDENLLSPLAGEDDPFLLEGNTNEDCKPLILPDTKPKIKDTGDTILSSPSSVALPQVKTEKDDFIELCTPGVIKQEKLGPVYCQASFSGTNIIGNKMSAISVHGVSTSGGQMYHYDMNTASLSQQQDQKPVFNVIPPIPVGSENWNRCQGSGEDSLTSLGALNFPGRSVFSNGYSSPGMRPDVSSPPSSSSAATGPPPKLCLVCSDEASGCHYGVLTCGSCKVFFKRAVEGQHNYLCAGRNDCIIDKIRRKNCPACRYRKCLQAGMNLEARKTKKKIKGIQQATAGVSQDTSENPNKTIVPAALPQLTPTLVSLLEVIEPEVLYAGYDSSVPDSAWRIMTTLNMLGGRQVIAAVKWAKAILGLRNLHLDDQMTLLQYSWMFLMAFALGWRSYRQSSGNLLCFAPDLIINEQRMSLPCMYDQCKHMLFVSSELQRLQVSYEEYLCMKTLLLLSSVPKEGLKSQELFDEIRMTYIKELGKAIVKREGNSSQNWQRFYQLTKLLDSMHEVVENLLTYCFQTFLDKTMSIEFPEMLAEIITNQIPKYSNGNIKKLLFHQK
Summary of the method: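 Rat liver glucocorticoid receptor competitive binding, reported as % binding. Bound and free steroid are separated by dextran-coated charcoal adsorption instead of protamine sulfate precipitation.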

[4] = molecular target: T2, Progesterone receptor (Rattus norvegicus); test: Binding affinity to rat uterus progesterone receptor at 0.1 uM
[5] = molecular target: T2, Progesterone receptor (Rattus norvegicus); test: Binding affinity to rat uterus progesterone receptor at 1 uM
[6] = molecular target: T4, 17-beta-hydroxysteroid dehydrogenase type 1 (Homo sapiens) (UniProt P14061); test: Inhibition of human 17beta-HSD1 expressed in HEK293 cells assessed as enzyme-mediated transformation of [14C]-E1 in to [14C]-E2 at 1 uM; assay type: cell-based
T4 sequence (whole entry): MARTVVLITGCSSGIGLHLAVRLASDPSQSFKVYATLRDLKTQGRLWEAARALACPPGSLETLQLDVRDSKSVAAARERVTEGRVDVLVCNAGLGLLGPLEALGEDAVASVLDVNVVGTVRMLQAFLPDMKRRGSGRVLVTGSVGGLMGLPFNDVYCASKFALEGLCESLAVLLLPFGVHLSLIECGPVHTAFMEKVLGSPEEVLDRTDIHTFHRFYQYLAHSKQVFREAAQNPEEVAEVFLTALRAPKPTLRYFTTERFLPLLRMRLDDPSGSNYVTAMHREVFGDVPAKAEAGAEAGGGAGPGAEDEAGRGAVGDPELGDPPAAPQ

Row | Compound | Activity [1] | Activity [2] | Activity [3] | Activity [4] | Activity [5] | inhibition [6]
1 | CC1(C)CC[C@@]2(CC[C@H]3[C@@H]4CCc5cc(O)ccc5[C@H]4CC[C@@]32C)OC1=O | 10% | 35% | 0% | 11% |  | 
2 | CC1(C)CC[C@@]2(CC[C@H]3[C@@H]4CCc5ccccc5[C@H]4CC[C@@]32C)OC1=O |  |  |  |  | 5% | 50%
